Bioassay records: PubChem, several laboratories
ERAP1 inh = human ERAP1 aminopeptidase inhibitors, primary screen, biochemical, single point, plate reader; inhibition, % at 10.7 µM; AID 652197, 2013; hit rate 0.15% among 340,000; recombinant ERAP1, Leu-AMC fluorescence, 60 min;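 active means mean replicate inhibition of at least 30%, or all replicates individually reaching that 30% level; inactive means mean below 30% and not every replicate reaching it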;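 further: 0% = neutral control wells and 100% = L-leucinethiol positive control wells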
PDI turbidity = inhibitors of human PDI, primary screen, biochemical, turbidity, single point, plate reader; hit rate 0.052% among 350,000; Protein disulfide-isomerase (Homo sapiens), P07237; AID 588391, 2011; inhibition, % at 10 µM; PDI insulin aggregation turbidity, A650, 90 min;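 active means mean inhibition across replicates of 30% or more, whatever share of single replicates reach that level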
ERp5 inh = inhibitors of ERp5-driven insulin aggregation, primary screen, biochemical, turbidity, absorbance 650 nm, single point; hit rate 0.05% among 350,000; inhibition, % at 9.99 µM; AID 651711, 2012; Protein disulfide-isomerase A6 (Homo sapiens), Q15084; 90 min;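 active means mean replicate inhibition above about 25%, with every replicate also reaching it, limit read from the data, passing the limit was not always enough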
Target sequence (Q15084 whole entry, looked up): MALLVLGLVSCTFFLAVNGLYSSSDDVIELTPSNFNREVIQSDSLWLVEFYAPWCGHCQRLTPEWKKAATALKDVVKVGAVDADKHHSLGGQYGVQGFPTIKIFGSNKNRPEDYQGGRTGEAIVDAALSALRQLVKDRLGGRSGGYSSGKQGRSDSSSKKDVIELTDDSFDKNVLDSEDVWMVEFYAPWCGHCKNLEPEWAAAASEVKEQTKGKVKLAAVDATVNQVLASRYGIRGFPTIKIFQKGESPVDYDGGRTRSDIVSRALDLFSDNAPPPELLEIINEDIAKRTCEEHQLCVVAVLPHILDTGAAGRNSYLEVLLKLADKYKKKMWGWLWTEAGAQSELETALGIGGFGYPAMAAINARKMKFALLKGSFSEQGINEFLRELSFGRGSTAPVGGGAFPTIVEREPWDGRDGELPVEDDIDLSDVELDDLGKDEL
Rin1 Abl inh = inhibitors of Rin1-Abl protein binding, primary screen, biochemical, TR-FRET; Tyrosine-protein kinase ABL1 (Homo sapiens) + Ras and Rab interactor 1 (Homo sapiens), …; hit rate 0.4% among 360,000; inhibition, % at 7.35 µM; in the data active means inhibition above about 5%, passing the limit was not always enough
CAL PDZ FP-1 = CAL PDZ peptide-binding inhibitors, primary screen, biochemical, fluorescence polarization, Cer-tagged CAL PDZ, HTS. hit rate 0.02% among 330,000. inhibition, % at 20 µM. purified CAL PDZ, TMR-peptide fluorescence polarization, 1 h. Golgi-associated PDZ and coiled-coil motif-containing protein (Homo sapiens), Q9HD26;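 active means highest replicate inhibition of at least 40%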;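 further: plate controls were DMSO neutral control wells for no effect and unlabeled competitor peptide control wells for full effect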
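material = purified tagged CAL PDZ domain construct (CerCALP) | compound dosing = 20 µM, one dose | times = 1 h at RT | measured by = fluorescence polarization from S- and P-plane intensities, G-factor corrected | read-out = inhibition from polarization loss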
CAL PDZ FP-2 = untagged CAL PDZ binding inhibitors, primary screen, biochemical, fluorescence polarization, HTS. AID 602252, 2012. purified CAL PDZ, TMR-peptide fluorescence polarization, 1 h. hit rate 0.92% among 300,000. inhibition, % at 24.9 µM. Golgi-associated PDZ and coiled-coil motif-containing protein (Homo sapiens), Q9HD26;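 active means mean inhibition of at least 30% with at least half of replicates also reaching 30%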;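 further: 0% = DMSO neutral control and 100% = excess unlabeled competitor peptide PRC23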
Rin1-Abl confirm = Rin1-Abl binding inhibitor retest, confirmation, biochemical, TR-FRET; shares compounds with Rin1 Abl inh; purified proteins; inhibition, % at 7.35 µM; hit rate 49% among 1,300
GFP quencher = GFP fluorescence inhibitors and quenchers, artefact control for Rin1-Abl interaction inhibitor project, biochemical. shares compounds with Rin1 Abl inh. inhibitors/quenchers counterscreen. hit rate 8.5% among 1,300. AID 602125, 2011. inhibition, % at 6.75 µM;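 further: ABL1-eGFP fusion protein alone without its partner RIN1-SBP; 0% = protein with vehicle and 100% = wells lacking protein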
GFP quench dose = GFP fluorescence inhibitors and quenchers, dose response, artefact control for Rin1-Abl interaction inhibitor project, biochemical; GFP fluorescence interference/quenching counterscreen; 230 tested, under 10 active; shares compounds with Rin1 Abl inh; IC50, µM; call rule not given here;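 further: ABL1-eGFP fusion protein alone without its RIN1 binding partner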
Active calls of the source: *; · = no result given. This is a sample that favours compounds with a hit; in the whole collection about 1.1% have one here. Unless noted, no stated cut-off is given here; in the data, active means inhibition above about 6.5%; inactive means the rest.

SMILES | ERAP1 inh | PDI turbidity | ERp5 inh | Rin1 Abl inh | CAL PDZ FP-1 | CAL PDZ FP-2 | Rin1-Abl confirm | GFP quencher | others
C[C@@H]1CCCCO[C@@H](CN(C)C(=O)c2ccccc2)[C@H](C)CN([C@H](C)CO)C(=O)c2cc(NS(C)(=O)=O)ccc2O1 | 0 | · | 0 | · | · | · | · | ·
COc1cc2c(C(=O)N3CCN(c4ccccc4F)CC3)cn(C)c(=O)c2cc1OC | 3 | 1 | 10 | 8.9* | 3 | -2 | 12* | 1
C/C=C/c1cnc2c(c1)C(=O)N([C@@H](C)CO)C[C@@H](C)[C@@H](CN(C)C(=O)Nc1ccc(C(F)(F)F)cc1)O2 | -1 | · | 15 | · | · | · | · | ·
CCn1c(CCc2ccccc2)nnc1SCC(N)=O | -1 | 15 | -9 | 6.9* | 0 | · | -1 | 1
Cc1cc(NC(=O)c2n[nH]c(=O)c3ccccc23)ccc1Br | -1 | · | 7 | · | · | · | · | ·
CO[C@@H]1CN(C)C(=O)c2cc(NC(=O)Nc3cccc(Cl)c3)ccc2OC[C@@H](C)NC[C@@H]1C | 4 | · | 2 | · | · | · | · | ·
COc1ccc(-n2nnc3c(=O)n(CC(=O)N4CCCC4)cnc32)cc1 | · | 2 | · | 5.0* | 2 | · | -2 | 0
COCCNC(=O)c1cc(-c2ccccn2)nc2ccc(S(=O)(=O)N3CCC(C)CC3)cc12 | 0 | 4 | 2 | 17* | -3 | 0 | -2 | -1
O=C(CN1C(=O)S/C(=C\c2ccccn2)C1=O)Nc1ccccc1 | -2 | 5 | 1 | 3 | 0 | · | · | ·
CCCn1c(N)c(C(=O)COC(=O)CNC(=O)c2ccc(C)c(C)c2)c(=O)n(C)c1=O | 1 | 1 | -1 | 9.4* | 0 | -5 | 0 | -4
COc1ccc(CCNC(=O)c2c(N)no[n+]2[O-])cc1OC | 2 | 9 | 0 | 6.6* | 1 | -2 | 1 | 0
COc1ccc(NC(=O)CN(C)C(=O)c2cn(-c3ccccc3)nc2-c2cccs2)cc1 | -2 | -4 | -1 | -3 | -3 | -2 | · | ·
COc1ccc2c3c([nH]c2c1)[C@@H](CO)N(C(C)=O)CC31CN(S(=O)(=O)c2ccccc2)C1 | 1 | · | 0 | · | · | · | · | ·
CC(=O)NC1C(OCc2cccc(Br)c2)OC(COC(C)=O)C(OC(C)=O)C1OC(C)=O (centres undefined) | -2 | -2 | 0 | 2 | -1 | · | · | ·
CCCCN(CCCC)C(=O)/C=C/c1cccc([N+](=O)[O-])c1 | · | -3 | · | -3 | 0 | 0 | · | ·
CC1NC(=O)NC1CCCCCC(=O)Nc1ccc(F)c(Cl)c1 (centres undefined) | -4 | 0 | 0 | 86* | -3 | -4 | 97* | 0 | GFP quench dose=>67
COC(=O)C1C(=O)C=C(Nc2ccc(F)cc2)CC1c1ccc(OC)cc1 (centres undefined) | · | -5 | · | 6.4* | -2 | 3 | -2 | 0
Oc1ccc(C2=Nn3c(nnc3-c3ccco3)SC2)cc1O | · | 18 | · | 5.9* | -2 | -10 | 4 | 17*
O=C(Nc1c(-c2ccc3c(c2)OCO3)[nH][nH]c1=O)c1ccccc1 | · | · | 15 | 24* | · | · | 9.0* | 0
CC1=Nc2ccccc2NC(=O)C1Sc1nnc(C)s1 (centres undefined) | · | -9 | · | 6.4* | -4 | -2 | 3 | 1
Cc1ccc(NC(=O)CCCCCC2NC(=O)NC2C)cc1 (centres undefined) | 5 | -5 | 1 | 88* | -2 | · | 91* | 0 | GFP quench dose=>68
